Measurements: ChEMBL document CHEMBL4808197, “Synthesis, docking, machine learning and antiproliferative activity of the 6-ferrocene/heterocycle-2-aminopyrimidine and 5-ferrocene-1H-Pyrazole derivatives obtained by microwave-assisted Atwal reaction as potential anticancer agents” (Bioorg Med Chem Lett, 2021)

Key:
Assay type in all cases: functional, cell-based
[1] = system: HL-60; assay: Antiproliferative activity against human HL-60 cells assessed as inhibition of cell proliferation measured by MTT assay
How it was run: (§1)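 Tumour cell panel: HCT116 (colorectal carcinoma), PC3 (prostate adenocarcinoma), HL60 (acute promyelocytic leukaemia), SNB19 (astrocytoma). Antiproliferative effect reported as half-maximal inhibitory concentration (IC50, µM) for each line.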

[2] = system: HCT-116; assay: Antiproliferative activity against human HCT-116 cells assessed as inhibition of cell proliferation measured by MTT assay; how it was run: as §1
[3] = system: PC-3; assay: Antiproliferative activity against human PC-3 cells assessed as inhibition of cell proliferation measured by MTT assay; how it was run: as §1
[4] = system: SNB-19; assay: Antiproliferative activity against human SNB-19 cells assessed as inhibition of cell proliferation measured by MTT assay; how it was run: as §1
[5] = system: HeLa; assay: Cytotoxicity against human HeLa cells assessed as inhibition of cell viability
[6] = system: A549; assay: Antiproliferative activity against human A549 cells assessed as inhibition of cell proliferation
[7] = system: B16-F10; assay: Antiproliferative activity against mouse B16-F10 cells assessed as inhibition of cell proliferation

IC50 [1] [µM] | IC50 [2] [µM] | IC50 [3] [µM] | IC50 [6] [µM] | IC50 [7] [µM] | SMILES | IC50 [4] [µM] | IC50 [5] [µM]
66.5 | 120 | 142 | – | – | Nc1nc(-c2ccccc2)cc(-c2cnn(-c3ccccc3)n2)n1 | > 200 | –
68.2 | 95.3 | 58.2 | – | – | Nc1ccc(-c2cc(-c3cnn(-c4ccccc4)n3)nc(N)n2)cc1 | 106 | –
> 200 | 133 | > 200 | – | – | Nc1nc(-c2ccc([N+](=O)[O-])cc2)cc(-c2cnn(-c3ccccc3)n2)n1 | 132 | –
– | – | – | 16.3 | 16.2 | Cc1ccc(-c2cc(C(F)(F)F)nn2-c2ccc(S(N)(=O)=O)cc2)cc1 [CELECOXIB] | – | –

More lines, now with the values behind:

SMILES | IC50 [1] [µM] | IC50 [2] [µM] | IC50 [3] [µM] | IC50 [6] [µM] | IC50 [7] [µM] | IC50 [4] [µM] | IC50 [5] [µM]
Nc1nc(-c2ccccc2)cc(-c2cccs2)n1 | 70.3 | 57 | 33.6 | – | – | 85.1 | –
Nc1nc(-c2ccccc2)cc(-c2ccc[nH]2)n1 | 29.3 | 55.5 | 81.5 | – | – | 174 | –
Nc1nc(-c2ccccc2)cc(-c2cn(-c3ccccc3)nc2-c2ccc([N+](=O)[O-])cc2)n1 | – | – | – | – | – | – | 5.47
